In ChEMBL document CHEMBL1121659 (J Med Chem, 1981):

Columns and labels:
Mus musculus [1] = assay: Time to first twitch in intravenous pentylenetetrazole test in mice at 300 mg/kg for 48 hr time of test; assay type: functional
In short: (§1)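 Carworth Farm No. 1 mice (average 20 g) were dosed ip. At set times afterwards, 0.5% pentylenetetrazol in heparinized saline was infused into the tail vein at 0.34 mL/min. Time to first twitch was recorded in individual mice, with observation to 240 s.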

Mus musculus [2] = assay: Compound was evaluated for the neurotoxicity after intraperitoneal administration at 24 hours; assay type: organism-based; details: in vivo, ip
In short: (§2)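 Rotarod ataxia test in Carworth Farm No. 1 mice, run by the ADD program. Dosed ip in aqueous 30% PEG 400. Neurological deficit scored at 24 and 48 h after doses up to 1000 mg/kg.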

[3] = Compound was evaluated for the toxicity in mouse on 7 th day when administered through intraperitoneal route; assay type: organism-based; details: in vivo, ip
In short: (§3)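 Male Swiss Webster mice (20–40 g) dosed in propylene glycol (10–20 mL/kg), ip at 10, 20, 50, 100 and 200 mg/kg or po at 100 and 200 mg/kg. Ten mice per dose level, observed for toxicity for 1 week. LD50 taken at 7 days.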

Mus musculus [4] = assay: Time to first twitch in intravenous pentylenetetrazole test in mice at 100 mg/kg for 48 hr time of test; assay type: functional; in short: as §1
[5] = Compound was evaluated for the tissue levels after 1 hour of administration of 5 mg/kg through intravenous route, the given data is tissue/plasma ratios brain; assay type: ADME, organism-based; parameters: dose 5 mg/kg, route intravenous
In short: (§4)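 Anesthetized male Wistar rats received [14C] compound 5 mg/kg by slow jugular infusion in propylene glycol–0.1 N NaOH (1:1). Tissues were taken at 1 h, four per group, rinsed, blotted and weighed. Fat, muscle and red cells were combusted directly, other organs after EtOH homogenization. Tissue/plasma 14C ratios were computed.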

[6] = Compound was evaluated for the Brain levels at 24 h in the Swiss webster mouse when administered at the […]; assay type: ADME, organism-based; details: read-out: Plasma level
In short: (§5)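 Swiss Webster mice (20–30 g) received [14C] compound 10 mg/kg ip. Four animals were killed at each of 12, 18, 24, 36, 48 and 72 h. Radioactivity was measured in plasma and brain, and the plasma elimination half-life was derived from these levels.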

[7] = Compound was evaluated for the average plasma levels at 24 hours, after administration of intraperitoneal route; assay type: ADME; details: ip, read-out: Plasma level
In short: (§6)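 Male Wistar rats were given [14C] compound 5 mg/kg ip in propylene glycol (2 mL/kg). Blood was taken by cardiac puncture under ether at 1, 2, 3, 5 and 7 days, six rats per time point. Plasma 14C was counted to give the β-phase elimination half-life and plasma levels.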

[8] = Compound was evaluated for the tissue levels after 1 hour of administration of 5 mg/kg through intravenous route, the given data is tissue/plasma ratios lungs; assay type: ADME, organism-based; parameters: dose 5 mg/kg, route intravenous; in short: as §4
Mus musculus [9] = assay: Time to first twitch in intravenous pentylenetetrazole test in mice at 500 mg/kg for 24 hr time of test; assay type: functional
In short: (§7)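 Carworth Farm no. 1 mice (av wt 20 g) given the compound ip; at the designated time afterwards, 0.5% pentylenetetrazol in heparinized saline was infused into the tail vein at 0.34 mL/min. Time to first twitch (minimal excitation) was recorded for individual mice, observed up to 240 s.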

Mus musculus [10] = assay: Time to first twitch in intravenous pentylenetetrazole test in mice at 300 mg/kg for 72 h time of test; assay type: functional; in short: as §1
[11] = Compound was evaluated for the tissue levels after 1 hour of administration of 5 mg/kg through intravenous route, the given data is tissue/plasma ratios Muscle; assay type: ADME, organism-based; parameters: dose 5 mg/kg, route intravenous; in short: as §4
[12] = Compound was evaluated for the toxicity in mouse on 7 th day when administered through Oral route; assay type: organism-based; details: in vivo; in short: as §3
Mus musculus [13] = assay: Time to first twitch in intravenous pentylenetetrazole test in mice at 150 mg/kg for 72 h time of test; assay type: functional; in short: as §1
[14] = Compound was evaluated for the tissue levels after 1 hour of administration of 5 mg/kg through intravenous route, the given data is tissue/plasma ratios kidneys; assay type: ADME, organism-based, Kidney; parameters: dose 5 mg/kg, route intravenous; in short: as §4
Mus musculus [15] = assay: Time to first twitch in intravenous pentylenetetrazole test in mice at 300 mg/kg for 30 hr time of test; assay type: functional; in short: as §1
[16] = Compound was evaluated for the average apparent volume of distribution when administered through intravenous route; assay type: ADME, organism-based; details: in vivo, read-out: Vd app
In short: (§8)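 Male Wistar rats under pentobarbital (25 mg/kg ip) received [14C] compound 5 mg/kg iv in propylene glycol–0.1 N NaOH (1:1). Dosing was by jugular infusion, or by tail vein for later time points.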

[17] = Compound was evaluated for the biological half life in rats after a dose of 5 mg/kg given intravenous route; assay type: ADME, organism-based; parameters: dose 5 mg/kg, route intravenous; details: rat, in vivo; in short: as §8
[18] = Compound at the dose 10 mg/kg administered intraperitoneally was evaluated for the excretion rate in rats in 7 days through feces; assay type: ADME, organism-based; parameters: dose 10 mg/kg, route intraperitoneal; details: rat, faeces, ip, read-out: Excretion
In short: (§9)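 Male Wistar rats (150–330 g) in individual metabolic cages received [14C] compound 10 mg/kg ip in propylene glycol (5 mL/kg), n=4. Urine and feces were collected for 7 days. Urine was diluted with EtOH and counted directly. Fecal EtOH homogenates were dried, combusted and counted as trapped 14CO2.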

[19] = Compound was evaluated for the tissue levels after 1 hour of administration of 5 mg/kg through intravenous route, the given data is tissue/plasma ratios heart; assay type: ADME, organism-based; parameters: dose 5 mg/kg, route intravenous; in short: as §4
Mus musculus [20] = assay: Compound was evaluated for the neurotoxicity after intraperitoneal administration at 48 hours; assay type: organism-based; details: in vivo, ip; in short: as §2
Mus musculus [21] = assay: Time to first twitch in intravenous pentylenetetrazole test in mice at 200 mg/kg for 30 h time of test; assay type: functional; in short: as §1
Mus musculus [22] = assay: Time to first twitch in intravenous pentylenetetrazole test in mice at 1000 mg/kg for 24 hr time of test; assay type: functional; in short: as §1
[23] = Compound was evaluated for the tissue levels after 1 hour of administration of 5 mg/kg through intravenous route, the given data is tissue/plasma ratios red cells; assay type: ADME, organism-based; parameters: dose 5 mg/kg, route intravenous; in short: as §4
Mus musculus [24] = assay: Time to first twitch in intravenous pentylenetetrazole test in mice at 500 mg/kg for 48 hr time of test; assay type: functional; in short: as §7
[25] = Compound was evaluated for the average plasma levels at 24 hours, after administration of intravenous route; assay type: ADME; details: read-out: Plasma level; in short: as §8
[26] = Compound was evaluated for the plasma level at 18 hr in the Swiss webster mouse when administered at the […]; assay type: ADME; details: read-out: Plasma level; in short: as §5
[27] = Compound at the dose 10 mg/kg administered intraperitoneally was evaluated for the excretion rate in rats in 7 days through urine; assay type: ADME, organism-based; parameters: dose 10 mg/kg, route intraperitoneal; details: rat, ip, read-out: Excretion; in short: as §9
Mus musculus [28] = assay: Time to first twitch in intravenous pentylenetetrazole test in mice at 100 mg/kg for 72 hr time of test; assay type: functional; in short: as §1
Mus musculus [29] = assay: Time to first twitch in intravenous pentylenetetrazole test in mice at 200 mg/kg for 48 hr time of test; assay type: functional; in short: as §1
[30] = Compound was evaluated for the tissue levels after 1 hour of administration of 5 mg/kg through intravenous route, the given data is tissue/plasma ratios gastrointestinal tract; assay type: ADME, organism-based; parameters: dose 5 mg/kg, route intravenous; in short: as §4
[31] = Compound was evaluated for the cumulative excretion rate in rats at the dose 10 mg/kg, intraperitoneally for 18 days through feces; assay type: ADME, organism-based; parameters: dose 10 mg/kg, route intraperitoneal; details: rat, faeces, ip, read-out: Excretion
In short: (§10)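 Four male Wistar rats were dosed with [14C] compound at 10 mg/kg ip in propylene glycol (5 mL/kg). Urine and feces were collected at 3-day intervals for 18 days. Fecal EtOH homogenates were combusted and counted. Daily fecal rate for the 0–3 day interval was corrected for gastrointestinal transit time (about 18 h).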

Mus musculus [32] = assay: Time to first twitch in intravenous pentylenetetrazole test in mice at 150 mg/kg for 30 hr time of test; assay type: functional; in short: as §1
[33] = Compound was evaluated for the plasma biological half life in the Swiss webster mouse when administered at the […]; assay type: ADME, organism-based; in short: as §5
Mus musculus [34] = assay: Time to first twitch in intravenous pentylenetetrazole test in mice at 150 mg/kg for 48 hr time of test; assay type: functional; in short: as §1
Mus musculus [35] = assay: Time to first twitch in intravenous pentylenetetrazole test in mice at 100 mg/kg for 96 hr time of test; assay type: functional; in short: as §1
[36] = Compound was evaluated for the in rats after the dose of 5 mg/kg intravenously, at the dose 4 hour biliary excretion; assay type: ADME, organism-based; parameters: dose 5 mg/kg, route intravenous; details: rat, bile, iv, read-out: Excretion
In short: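 Three male rats with jugular cannulae, body temperature held at 37–38 °C, received [14C] compound 5 mg/kg by 3–5 min infusion in propylene glycol–ethanol–0.1 N NaOH (4:1:5, 1 mL/kg). Bile was collected in two 30-min periods, then hourly up to 4 h, and counted. Bile volume was also determined.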

Mus musculus [37] = assay: Time to first twitch in intravenous pentylenetetrazole test in mice at 750 mg/kg for 48 hr time of test; assay type: functional; in short: as §7
Mus musculus [38] = assay: Time to first twitch in intravenous pentylenetetrazole test in mice at 200 mg/kg for 96 hr time of test; assay type: functional; in short: as §1
[39] = Compound was evaluated for the biological half life of elimination in feces; assay type: ADME, tissue-based; details: faeces
Mus musculus [40] = assay: Time to first twitch in intravenous pentylenetetrazole test in mice at 100 mg/kg for 30 h time of test; assay type: functional; in short: as §1
Mus musculus [41] = assay: Time to first twitch in intravenous pentylenetetrazole test in mice at 150 mg/kg for 96 hr time of test; assay type: functional; in short: as §1
Mus musculus [42] = assay: Time to first twitch in intravenous pentylenetetrazole test in mice at 750 mg/kg for 24 hr time of test; assay type: functional; in short: as §7
[43] = Compound was evaluated for the cumulative excretion rate in rats at the dose 10 mg/kg, intraperitoneally for 18 days through urine; assay type: ADME, organism-based; parameters: dose 10 mg/kg, route intraperitoneal; details: rat, ip, read-out: Excretion; in short: as §10
Mus musculus [44] = assay: Time to first twitch in intravenous pentylenetetrazole test in mice at 200 mg/kg for 72 hr time of test; assay type: functional; in short: as §1
[45] = Compound was evaluated for the biological half life in rats after a dose of 5 mg/kg given intraperitoneal route; assay type: ADME, organism-based; parameters: dose 5 mg/kg, route intraperitoneal; details: rat, in vivo, ip; in short: as §6
Rattus norvegicus = assay: excretion rate in rats after the dose of 5 mg/kg intravenously, at the dose 4 hour Rate of biliary excretion; 0.06-0.15%/h; assay type: ADME, organism-based, Bile; parameters: dose 5 mg/kg, route intravenous; details: in vivo, iv
[46] = Compound was evaluated for the tissue levels after 1 hour of administration of 5 mg/kg through intravenous route, the given data is tissue/plasma ratios liver; assay type: ADME, organism-based; parameters: dose 5 mg/kg, route intravenous; in short: as §4

SMILES: O=C1NC(=O)C(c2ccc(C(F)(F)F)cc2)(c2ccc(C(F)(F)F)cc2)N1
- Time (Mus musculus [1]): 32.4 s
- Toxic dose (Mus musculus [2]): 750 mg/kg
- LD50 at 7 days [3]: 40 mg/kg
- Time (Mus musculus [4]): 24.3 s
- Kp at 1 h [5]: 0.14
- concentration at 24 h [6]: 3500 ng/mL
- concentration at 24 h [7]: 11000 ng/mL
- Kp at 1 h [8]: 0.62
- Time (Mus musculus [9]): 27.3 s
- Time (Mus musculus [10]): 24.9 s
- Kp at 1 h [11]: 0.41
- LD50 at 7 days [12]: 100 mg/kg
- Time (Mus musculus [13]): 24.1 s
- Kp at 1 h [14]: 0.61
- Time (Mus musculus [15]): 22 s
- Vd [16]: 0.42 L/kg
- half-life [17]: 66.7 h
- dose excreted at 168 h [18]: 67%
- Kp at 1 h [19]: 0.66
- Toxic dose (Mus musculus [20]): 1000 mg/kg
- Time (Mus musculus [21]): 29.6 s
- Time (Mus musculus [22]): 25.5 s
- Kp at 1 h [23]: 0.12
- Time (Mus musculus [24]): 28.7 s
- concentration at 24 h [25]: 9400 ng/mL
- concentration at 18 h [26]: 27000 ng/mL
- dose excreted at 168 h [27]: 0.3%
- Time (Mus musculus [28]): 27.1 s
- Time (Mus musculus [29]): 24.5 s
- Kp at 1 h [30]: 0.48
- dose excreted at 432 h [31]: 94%
- Time (Mus musculus [32]): 28.6 s
- half-life [33]: 115 h
- Time (Mus musculus [34]): 26.7 s
- Time (Mus musculus [35]): 27.5 s
- dose excreted at 4 h [36]: 0.5%
- Time (Mus musculus [37]): 71 s
- Time (Mus musculus [38]): 34.5 s
- half-life [39]: 93.6 h
- Time (Mus musculus [40]): 23.1 s
- Time (Mus musculus [41]): 23.4 s
- Time (Mus musculus [42]): 26.6 s
- dose excreted at 432 h [43]: 0.25%
- Time (Mus musculus [44]): 23.6 s
- half-life [45]: 71.7 h
- Excretion rate (Rattus norvegicus): 0.15
- Kp at 1 h [46]: 0.96
